According to ChEMBL document CHEMBL3244388, “Synthesis and antihypertensive activity of 2-benzamido-1,2,3,4,6,7,12,12b-octahydroindolo[2,3-a]quinolizines” (J Med Chem, 1979):
Active and inactive are the calls of the source. No cut-off for these calls is given here.

How the values were obtained:
Rattus norvegicus [1] = assay: Antihypertensive activity in spontaneous hypertensive rat assessed as change in systolic blood pressure at 50 mg/kg, po […] measured 2 hrs post last dose on day 3 by tail-cuff method relative to vehicle-treated control; assay type: functional, Artery
Outline: (§1)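 Spontaneously hypertensive rats, pre-trained for 2 weeks; animals with baseline below 175 mmHg excluded. Oral dosing at 0 h on days 1, 2 and 3, six rats per group. After warming (20 min, 40 °C), systolic pressure was read by tail-cuff with microphone, 3–5 readings averaged. Readings at 0 h on days 1 and 3 and 2 h post-dose on day 3 were compared with 0-h controls by paired t test; a drop over 15 mmHg counted as active.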

Rattus norvegicus [2] = assay: Antihypertensive activity in spontaneous hypertensive rat assessed as change in systolic blood pressure at 25 mg/kg, po administered […] measured 2 hrs post last dose on day 3 by tail-cuff method relative to vehicle-treated control; assay type: functional, Artery; outline: as §1
Rattus norvegicus [3] = assay: Toxicity in spontaneous hypertensive rat assessed as mortality at 50 mg/kg, po administered on […] measured 2 hrs post last dose on day 3; assay type: organism-based; parameters: dose 50 mg/kg, route oral; settings: in vivo
Outline: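 Genetically spontaneously hypertensive rats, each trained for 2 weeks to set baseline; animals below 175 mmHg were excluded. Groups of six were dosed orally at 0 h on days 1, 2 and 3. Systolic pressure was read by indirect tail-cuff after 20 min conditioning at 40 °C, 3–5 readings averaged, at 0 h on days 1 and 3 and 2 h post-dose on day 3.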

Felis catus = organism: Felis catus; assay: Inhibition of cat spleen alpha-adrenergic receptor; assay type: tissue-based
Rattus norvegicus [4] = assay: Antihypertensive activity in spontaneous hypertensive rat assessed as change in systolic blood pressure at 5 mg/kg, po administered […] measured 2 hrs post last dose on day 3 by tail-cuff method relative to vehicle-treated control; assay type: functional, Artery; outline: as §1
Canis familiaris = assay: Inhibition of alpha-adrenergic receptor in iv dosed dog; assay type: functional, organism-based; settings: Canis lupus familiaris
Rattus norvegicus [5] = assay: Antihypertensive activity in spontaneous hypertensive rat assessed as change in systolic blood pressure at 10 mg/kg, po […] measured 2 hrs post last dose on day 3 by tail-cuff method […]; assay type: functional, Artery; outline: as §1
Rattus norvegicus [6] = assay: Antihypertensive activity in spontaneous hypertensive rat assessed as change in systolic blood pressure at 15 mg/kg, po […] measured 2 hrs post last dose on day 3 by tail-cuff method relative to vehicle-treated control; assay type: functional, Artery; outline: as §1

| SMILES | Activity (Rattus norvegicus [1]) | Activity (Rattus norvegicus [2]) | also measured |
| --- | --- | --- | --- |
| CCNC1CCN2CCc3c([nH]c4ccccc34)[C@@H]2C1 (stereo partly drawn) | -4 mmHg |  |  |
| Cc1ccccc1C(=O)N[C@@H]1CCN2CCc3c([nH]c4ccccc34)[C@@H]2C1 | 13 mmHg |  |  |
| O=C(Nc1ccccc1)N[C@@H]1CCN2CCc3c([nH]c4ccccc34)[C@@H]2C1 | -22 mmHg |  |  |
| CC(=O)NC1CCN2CCc3c([nH]c4ccccc34)[C@@H]2C1 (stereo partly drawn) | -20 mmHg |  |  |
| O=C(N[C@@H]1CCN2CCc3c([nH]c4ccccc34)[C@@H]2C1)c1cccc(C(F)(F)F)c1 | -3 mmHg |  |  |
| Cc1cccc(C(=O)N[C@H]2CCN3CCc4c([nH]c5ccccc45)[C@@H]3C2)c1 |  | -53 mmHg |  |
| O=C(c1ccccc1)N(C1CC1)C1CCN2CCc3c([nH]c4ccccc34)[C@@H]2C1 (stereo partly drawn) | -26 mmHg |  |  |
| O=C(N[C@H]1CCN2CCc3c([nH]c4ccccc34)[C@@H]2C1)c1ccccc1Br | 18 mmHg |  |  |
| O=C(N[C@@H]1CCN2CCc3c([nH]c4ccccc34)[C@@H]2C1)c1ccccc1Cl | -26 mmHg |  |  |
| Cc1ccccc1C(=O)N(C)C1CCN2CCc3c([nH]c4ccccc34)[C@@H]2C1 (stereo partly drawn) | -44 mmHg |  |  |
| O=C(NC1CCN2CCc3c([nH]c4ccccc34)[C@@H]2C1)c1ccco1 (stereo partly drawn) | 0 mmHg |  |  |
| Cc1ccc(C(=O)N[C@H]2CCN3CCc4c([nH]c5ccccc45)[C@@H]3C2)cc1 |  | -32 mmHg |  |
| CN(C#N)[C@@H]1CCN2CCc3c([nH]c4ccccc34)[C@@H]2C1 | -51 mmHg |  | Activity (Rattus norvegicus [3]): Toxic |
| Cc1cccc(C(=O)N[C@@H]2CCN3CCc4c([nH]c5ccccc45)[C@@H]3C2)c1 | -49 mmHg |  |  |
| CN(C(=O)c1cccc(F)c1)C1CCN2CCc3c([nH]c4ccccc34)[C@@H]2C1 (stereo partly drawn) | -110 mmHg | -76 mmHg |  |
| CN(C(=O)c1ccc(F)cc1)C1CCN2CCc3c([nH]c4ccccc34)[C@@H]2C1 (stereo partly drawn) | -20 mmHg |  |  |
| c1ccc(CCNC2CCN3CCc4c([nH]c5ccccc45)[C@@H]3C2)cc1 (stereo partly drawn) | -16 mmHg |  |  |
| CN(C(=O)c1ccccc1Cl)C1CCN2CCc3c([nH]c4ccccc34)[C@@H]2C1 (stereo partly drawn) |  | -13 mmHg |  |
| CCN(C(=O)c1ccccc1)C1CCN2CCc3c([nH]c4ccccc34)[C@@H]2C1 (stereo partly drawn) | -83 mmHg | -92 mmHg |  |
| CCn1c2c(c3ccccc31)CCN1CCC(N(C)C(=O)c3ccccc3)C[C@@H]21 (stereo partly drawn) | -67 mmHg | -63 mmHg |  |
| O=C(N[C@@H]1CCN2CCc3c([nH]c4ccccc34)[C@@H]2C1)c1ccc(Cl)cc1 | -3 mmHg |  |  |
| CNC1CCN2CCc3c([nH]c4ccccc34)[C@@H]2C1 (stereo partly drawn) | -18 mmHg |  |  |
| O=C(Nc1ccccc1)N[C@H]1CCN2CCc3c([nH]c4ccccc34)[C@@H]2C1 |  | -6 mmHg |  |
| COc1ccc(C(=O)N[C@@H]2CCN3CCc4c([nH]c5ccccc45)[C@@H]3C2)cc1 |  | 10 mmHg |  |
| CN(C(=O)c1ccc(Cl)cc1)C1CCN2CCc3c([nH]c4ccccc34)[C@@H]2C1 (stereo partly drawn) | -6 mmHg |  |  |

| SMILES | Activity (Rattus norvegicus [1]) | Activity (Rattus norvegicus [2]) | also measured |
| --- | --- | --- | --- |
| c1ccc(N[C@H]2CCN3CCc4c([nH]c5ccccc45)[C@@H]3C2)cc1 |  | 5.75 mmHg |  |
| CN(Cc1ccccc1)[C@@H]1CCN2CCc3c([nH]c4ccccc34)[C@@H]2C1 | -54 mmHg |  |  |
| CCCNC1CCN2CCc3c([nH]c4ccccc34)[C@@H]2C1 (stereo partly drawn) | 27 mmHg |  |  |
| Cl.O=C(N[C@@H]1CCN2CCc3c([nH]c4ccccc34)[C@@H]2C1)c1ccc([N+](=O)[O-])cc1 | 15 mmHg |  |  |
| c1ccc(NC2CCN3CCc4c([nH]c5ccccc45)[C@@H]3C2)cc1 (stereo partly drawn) |  | -25 mmHg |  |
| NC1CCN2CCc3c([nH]c4ccccc34)[C@@H]2C1 (stereo partly drawn) |  | -9.5 mmHg |  |
| Nc1ccc(C(=O)N[C@@H]2CCN3CCc4c([nH]c5ccccc45)[C@@H]3C2)cc1 | -31 mmHg |  |  |
| CCn1c2c(c3ccccc31)CCN1CCC(NC)C[C@@H]21 (stereo partly drawn) | -30 mmHg |  |  |
| CN(C(=O)c1ccccc1)[C@@H]1CCN2CCc3c([nH]c4ccccc34)[C@@H]2C1 | -103 mmHg |  | inhibition (Felis catus): Active; Activity (Rattus norvegicus [4]): -19 mmHg; inhibition (Canis familiaris): Active; Activity (Rattus norvegicus [5]): -41 mmHg |
| O=C(N[C@@H]1CCN2CCc3c([nH]c4ccccc34)[C@@H]2C1)c1ccc2c(c1)OCO2 | -52 mmHg |  |  |
| CN(C(=O)c1cccc(C(F)(F)F)c1)C1CCN2CCc3c([nH]c4ccccc34)[C@@H]2C1 (stereo partly drawn) | -48 mmHg | -56 mmHg | inhibition (Felis catus): Active; inhibition (Canis familiaris): Active |
| O=C(N[C@@H]1CCN2CCc3c([nH]c4ccccc34)[C@@H]2C1)c1ccc(F)cc1 |  | -24 mmHg |  |
| O=C(N[C@@H]1CCN2CCc3c([nH]c4ccccc34)[C@@H]2C1)c1ccccc1Br | -24 mmHg |  |  |
| CCCN(C(=O)c1ccccc1)C1CCN2CCc3c([nH]c4ccccc34)[C@@H]2C1 (stereo partly drawn) | -16 mmHg |  |  |
| COc1ccc(C(=O)N(C)[C@@H]2CCN3CCc4c([nH]c5ccccc45)[C@@H]3C2)cc1 | -50 mmHg | -72 mmHg | inhibition (Felis catus): Active; Activity (Rattus norvegicus [4]): -53 mmHg; inhibition (Canis familiaris): Active; Activity (Rattus norvegicus [5]): -86 mmHg |
| c1ccc2c3c([nH]c2c1)[C@@H]1CC(NC2CC2)CCN1CC3 (stereo partly drawn) | -25 mmHg |  |  |
| CN(C(=O)c1ccccc1)[C@H]1CCN2CCc3c([nH]c4ccccc34)[C@@H]2C1 |  |  | Activity (Rattus norvegicus [6]): -17 mmHg |
| CN(C(=O)c1cccc(Cl)c1)C1CCN2CCc3c([nH]c4ccccc34)[C@@H]2C1 (stereo partly drawn) | -79 mmHg | -54 mmHg |  |
| O=C(N[C@@H]1CCN2CCc3c([nH]c4ccccc34)[C@@H]2C1)c1ccccc1 | 1 mmHg |  |  |
| Cl.O=C(NC1CCN(CCc2c[nH]c3ccccc23)CC1)c1ccccc1 [INDORAMIN HYDROCHLORIDE] | -79 mmHg |  |  |
| COc1cc(C(=O)N[C@@H]2CCN3CCc4c([nH]c5ccccc45)[C@@H]3C2)cc(OC)c1OC |  | -25 mmHg |  |
| Cc1ccc(C(=O)N[C@@H]2CCN3CCc4c([nH]c5ccccc45)[C@@H]3C2)cc1 | -18 mmHg |  |  |
| O=C1c2ccccc2CN1[C@@H]1CCN2CCc3c([nH]c4ccccc34)[C@@H]2C1 | 2 mmHg |  |  |
| COc1cccc(C(=O)N[C@@H]2CCN3CCc4c([nH]c5ccccc45)[C@@H]3C2)c1 | -18 mmHg |  |  |
| c1ccc(CNC2CCN3CCc4c([nH]c5ccccc45)[C@@H]3C2)cc1 (stereo partly drawn) | -53 mmHg | -8 mmHg |  |
